# ASAP1 inh = inhibitors of human ASAP1 ArfGAP activity, primary screen, biochemical, fluorescence polarization; Arf-GAP with SH3 domain, ANK repeat and PH domain-containing protein 1 (Homo sapiens), …; ASAP1-stimulated ARF1 GTP hydrolysis, GDP FP detection; inhibition, % at 16.5 µM; hit rate 0.19% among 360,000; AID 624377, 2012; in the data active = inhibition above about 25%;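 note: 0% = vehicle with enzyme and substrate and 100% = no enzyme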
# ARFGAP1 inh = inhibitors of rat ARFGAP1 GAP activity, primary screen, biochemical, fluorescence polarization, GDP tracer. AID 651572, 2012. inhibition, % at 16.5 µM. ADP-ribosylation factor GTPase-activating protein 1 (Rattus norvegicus), Q62848. Arfgap1-stimulated ARF1 GTP hydrolysis, GDP FP detection. hit rate 0.26% among 360,000;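 active = inhibition above a per-plate limit, mean inhibition of low control wells plus 3 SD, cut at about 25% in these data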;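 note: 0% = DMSO wells with enzyme and 100% = wells lacking Arfgap1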
# Target sequence (Q62848 1-136 limits assumed): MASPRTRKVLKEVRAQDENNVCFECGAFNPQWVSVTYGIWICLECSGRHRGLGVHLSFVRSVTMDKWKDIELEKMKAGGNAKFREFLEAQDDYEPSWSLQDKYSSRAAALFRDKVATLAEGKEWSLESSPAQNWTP
#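 Assay system: purified rat His6-Arfgap1 residues 1-136 (GAP domain); Reagent: human Δ17 ARF1 bound to GTP; Dosing: 16.5 µM single point, 1.26% DMSO; Times: GTP hydrolysis reaction 2 h at 25 °C; Signal: FP, GDP Alexa 633 tracer displaced from anti-GDP antibody, 620/688 nm; Measure: % inhibition from polarization.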
# PKD1 inh = inhibitors of human PKD1 kinase, biochemical, fluorescence polarization. Serine/threonine-protein kinase D1 (Homo sapiens), Q15139. PKD1 kinase fluorescence polarization assay. inhibition, % (test concentration not listed). hit rate 0.056% among 200,000; in the data active = inhibition above about 50%
# PP5 primary = PP5 phosphatase inhibitors, primary screen, biochemical, fluorescence | inhibition, % at 6.7 µM | hit rate 0.18% among 320,000 | purified PP5c, OMFP substrate fluorescence;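 active = inhibition above the campaign's mean inhibition across all tested compounds plus 3 SD, cut at about 9.5% in these data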;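 note: 0% = DMSO only and 100% = 100 µM cantharidin control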
# Target sequence (P53041 whole entry, looked up): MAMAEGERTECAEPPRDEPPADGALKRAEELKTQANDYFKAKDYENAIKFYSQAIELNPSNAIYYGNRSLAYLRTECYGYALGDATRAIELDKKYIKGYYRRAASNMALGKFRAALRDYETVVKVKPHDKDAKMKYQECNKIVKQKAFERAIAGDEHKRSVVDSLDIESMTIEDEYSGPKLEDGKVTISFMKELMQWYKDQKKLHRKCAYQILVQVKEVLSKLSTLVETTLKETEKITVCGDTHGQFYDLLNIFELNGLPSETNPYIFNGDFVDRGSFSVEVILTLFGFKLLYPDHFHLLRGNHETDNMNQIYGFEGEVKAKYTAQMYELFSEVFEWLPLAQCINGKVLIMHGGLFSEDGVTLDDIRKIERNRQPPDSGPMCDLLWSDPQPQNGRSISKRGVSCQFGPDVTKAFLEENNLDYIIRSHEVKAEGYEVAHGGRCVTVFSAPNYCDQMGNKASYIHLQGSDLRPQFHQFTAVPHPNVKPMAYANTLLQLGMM
# ASAP1 inh confirm = ASAP1 GAP activity inhibitors, confirmation, biochemical, fluorescence polarization, human, triplicate; shares compounds with ASAP1 inh; ASAP1-stimulated Arf1 GTPase, GDP fluorescence polarization; inhibition, % at 16.5 µM; hit rate 37% among 620;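 active = mean inhibition over triplicates exceeds the hit threshold derived for the earlier primary screening run, cut at about 25% in these data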
# ARFGAP1 inh conf = ARFGAP1 inhibitor hit confirmation, biochemical, fluorescence polarization, triplicate; shares compounds with ARFGAP1 inh; ARFGAP1-stimulated ARF1 GTP hydrolysis, GDP tracer FP; inhibition, % at 16.5 µM; hit rate 30% among 890; AID 651608, 2012;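 active = average inhibition over triplicates above the hit cutoff set in the earlier primary screen, cut at about 25% in these data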;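 note: 0% = Arfgap1 plus ARF1-GTP with DMSO and 100% = wells lacking Arfgap1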
# Numbers without * were called inactive; · = no result shown. Sampled rows, rich in hits. Any-hit rate of the full collection: about 0.54%.
SMILES,ASAP1 inh,ARFGAP1 inh,PKD1 inh,PP5 primary,ARFGAP1 inh conf,others
COC(=O)Cn1cc(/C=N/NC(=O)COc2cccc3cccnc23)c2ccccc21,36*,29*,10,0,31*,ASAP1 inh confirm=34*
Cc1cccc(C)c1NC(=O)C(c1ccccc1OC(F)(F)F)N1CCC(c2ccccc2)CC1 (stereo unspecified),0,11,·,·,·,
COc1ccc(-c2nn(C)c3sc(C(=O)NCCN(C)C)cc23)cc1OC,26*,33*,·,1,54*,ASAP1 inh confirm=54*
N#Cc1ccc(-c2ccc(OCC(=O)NCC(=O)Nc3ccc(F)c(F)c3F)cc2)cc1,37*,58*,-7,2,80*,ASAP1 inh confirm=51*
CCOc1ccc(S(N)(=O)=O)cc1-c1nc2c(C(C)(C)C)nn(C)c2c(=O)[nH]1,8,9,·,1,·,
COc1ccccc1Nc1nnc(C)c(=O)[nH]1,6,9,0,1,·,
O=C(N/N=C/C=C/c1ccc([N+](=O)[O-])cc1)c1cccs1,54*,60*,3,0,66*,ASAP1 inh confirm=67*
COc1ccccc1/C=N\Nc1cn[nH]c(=O)c1Cl,26*,28*,3,0,15,ASAP1 inh confirm=20
COc1ccc(-c2csc(NC(=O)CN3C(=O)NC4(CCCC4)C3=O)n2)cc1OC,-7,27*,·,3,4,
O=C(CSc1nnc(Nc2ccccc2)s1)NC1CCCC1,16,26*,·,·,-4,
CC(=O)Nc1nc(C)cs1,1,6,-5,0,·,
C=CCN(CC=C)C(=S)Nc1ccc2nsnc2c1,22,32*,1,2,3,
COc1cc(NC(=O)c2cc3c(C)nc4ccccc4c3o2)cc(OC)c1OC,33*,47*,-5,3,52*,ASAP1 inh confirm=69*
COc1ccc(O)c(/C=N/Nc2nc(Nc3ccccc3)nc(-n3nc(C)cc3C)n2)c1,11,39*,0,5,18,
O=C(COC(=O)CNC(=O)c1ccc(Cl)cc1Cl)NC1CCCCC1,0,27*,·,·,1,
NC(=O)N/N=C\c1cc(Br)ccc1O,-9,-6,4,1,·,
COc1ccc(-c2[nH]ncc2/C=N/NC(=O)c2cccc([N+](=O)[O-])c2)cc1OC,22,26*,-4,3,52*,
NC(Cc1ccccc1)c1csc(NC(=O)c2cccc(OC(F)(F)F)c2)n1 (stereo unspecified),16,14,·,·,·,
CCc1c(-c2cccc(F)c2)ncn1CCc1ccccc1OC,10,-2,·,·,·,
O=C(NCc1ccncc1)C(=O)N/N=C/c1ccc(OCc2ccccc2)cc1,31*,58*,-4,0,99*,ASAP1 inh confirm=41*
C=CCNc1nc(NCCCN2CCCC2=O)c2sc(-c3ccccc3)cc2n1,38*,60*,·,·,20,ASAP1 inh confirm=14
O=C1c2ccccc2C(=O)C12OC(c1ccccc1)C1(C(=O)c3ccccc3C1=O)C2c1ccc([N+](=O)[O-])cc1 (stereo unspecified),4,4,-14,2,·,
COC(=O)N/N=C/c1ccc(OS(=O)(=O)c2ccc(C)cc2)c(OC)c1,5,37*,0,3,-4,
Cc1c(O)ccc2c(O)c(NC(=O)c3ccc4c(c3)CCC(C)(C)O4)c(=O)oc12,2,40*,·,1,1,
COc1cccc(C(=O)N[C@@H](CC(C)C)C(=O)N2CCC[C@H]2C(=O)NCc2ccccc2)c1,5,-3,·,·,·,
SMILES,ASAP1 inh,ARFGAP1 inh,PKD1 inh,PP5 primary,ARFGAP1 inh conf,others
CN1/C(=C/C2CC(=O)NC2=O)C(C)(C)c2ccccc21 (stereo unspecified),0,31*,2,0,-5,
O=C(Nc1ccccc1)C12CC3CC(C1)CC(n1cnc([N+](=O)[O-])n1)(C3)C2,2,-4,-4,2,·,
Cc1cc2oc3cc(NCCC4CCCN4C)ccc3c(=O)c2cc1C (stereo unspecified),28*,31*,·,0,30*,ASAP1 inh confirm=38*
Cc1cc(C)c2nc(N3C(=O)C(O)=C(C(=O)c4ccco4)C3c3cccc(O)c3)sc2c1 (stereo unspecified),26*,25*,·,3,39*,ASAP1 inh confirm=39*
Cc1cc(Nc2cc(C(F)(F)F)cc(C(F)(F)F)c2)cc(=O)n1-c1cc(C(F)(F)F)cc(C(F)(F)F)c1,-10,5,·,·,·,
COc1ccc(-c2cc(-c3ccc(OC)c(OC)c3)n[nH]2)c(O)c1,38*,31*,-7,3,37*,ASAP1 inh confirm=34*
COc1ccc2c(c1)CC/C(=C\c1ccc(OC)c(Cn3nc(C)cc3C)c1)C2=O,46*,29*,1,5,8,ASAP1 inh confirm=56*
C=CCN(CC=C)CCCOc1ccc(C)cc1OC,51*,46*,-4,3,-7,ASAP1 inh confirm=0
CCCCOCC1CN(CCCC)S(=O)(=O)c2c(cccc2N2CCCC2)O1 (stereo unspecified),-4,-7,·,·,·,
Cc1ccc(C(=O)NC(=S)N2CC(C)OC(C)C2)cc1[N+](=O)[O-] (stereo unspecified),·,·,-6,4,·,
Oc1nc(Nc2cccc(Cl)c2)sc1/C=C1\C=Nc2ccccc21,19,25*,-3,6,21,
NC(=S)N/N=C/c1ccccc1O,2,-5,·,0,·,
COc1cc2c(NCCCCCCO[N+](=O)[O-])ncnc2c(OC)c1OC,-5,9,·,·,·,
NS(=O)(=O)c1cccc(NC(=O)CSc2ncnc3ccccc23)c1,7,9,·,-1,·,
O=C(Cc1ccc(NC(=O)C2CCN(C(=O)CCc3ccccc3)CC2)cc1)Nc1cccc(C(=O)N2CCCC2)c1,5,-7,·,·,·,
COc1cccc(CNS(=O)(=O)c2ccccc2Br)c1,-1,8,·,·,·,
CCN1CCN(Cc2ccc(NC(=O)c3cc(NC(=O)c4cncc(-c5ccc(C#N)cc5)c4)cc(OC)c3)cc2C(F)(F)F)CC1,57*,67*,·,5,108*,ASAP1 inh confirm=75*
CCC(=O)Nc1sc2c(c1C(N)=O)CCN(C(C)=O)C2,12,-1,-1,-1,·,
COc1ccc(CN2CCC2(C)C(=O)Nc2cccc(NS(C)(=O)=O)c2)c2ccccc12 (stereo unspecified),-11,1,·,·,·,
CC1(C(=O)Nc2ccccc2)CCN1C(=O)CCc1ccc(Cl)cc1Cl (stereo unspecified),-15,4,·,·,·,

# Compound activity as filed in PubChem.
